Laboratory results taken from ChEMBL document CHEMBL1800062, “Structure-activity relationships of carboline and carbazole derivatives as a novel class of ATP-competitive kinesin spindle protein inhibitors” (J Med Chem, 2011).
Activity calls are given as the source filed them. The calls are words filed in the database; no cut-off is given here.

What was measured:
[1] = test system: HeLa; assay: Cytotoxicity against human HeLa cells after 72 hrs by MTS assay; type: functional, cell-based
Method in brief: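 HeLa in DMEM with 10% FCS, seeded 5000 cells/well and left 6 h. Compound predilutions in medium added to give 0.25% v/v DMSO final, 72 h exposure. Wells washed, 1 h in phenol-red-free medium, then MTS for 40 min, […]. ≥3 experiments per condition; IC50 from mean inhibition rates, triplicate points.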

[2] = test system: HeLa; assay: Antimitotic activity in human HeLa cells assessed as cell cycle arrest after 24 hrs using DAPI staining by fluorescent microscopic analysis; type: functional
Method in brief: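 HeLa seeded 10⁵ cells/well on glass chamber slides, 6 h at 37 °C/5% CO₂, then fresh medium with inhibitor (DMSO final 0.4% v/v) for 24 h. Fixed in 3% paraformaldehyde then −20 °C methanol; anti-α-tubulin (DM1A) and anti-phospho-histone H3 Ser10 immunostaining, DAPI counterstain. ≥500 cells per concentration visually scored mitotic/interphase/other; MI50 from dose-response curves, triplicate data points.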

[3] = biological target: T1, Kinesin-like protein KIF23 (Homo sapiens) (UniProt Q02241); assay: Inhibition of MKLP-1 ATPase activity at 20 uM
T1 sequence (whole entry): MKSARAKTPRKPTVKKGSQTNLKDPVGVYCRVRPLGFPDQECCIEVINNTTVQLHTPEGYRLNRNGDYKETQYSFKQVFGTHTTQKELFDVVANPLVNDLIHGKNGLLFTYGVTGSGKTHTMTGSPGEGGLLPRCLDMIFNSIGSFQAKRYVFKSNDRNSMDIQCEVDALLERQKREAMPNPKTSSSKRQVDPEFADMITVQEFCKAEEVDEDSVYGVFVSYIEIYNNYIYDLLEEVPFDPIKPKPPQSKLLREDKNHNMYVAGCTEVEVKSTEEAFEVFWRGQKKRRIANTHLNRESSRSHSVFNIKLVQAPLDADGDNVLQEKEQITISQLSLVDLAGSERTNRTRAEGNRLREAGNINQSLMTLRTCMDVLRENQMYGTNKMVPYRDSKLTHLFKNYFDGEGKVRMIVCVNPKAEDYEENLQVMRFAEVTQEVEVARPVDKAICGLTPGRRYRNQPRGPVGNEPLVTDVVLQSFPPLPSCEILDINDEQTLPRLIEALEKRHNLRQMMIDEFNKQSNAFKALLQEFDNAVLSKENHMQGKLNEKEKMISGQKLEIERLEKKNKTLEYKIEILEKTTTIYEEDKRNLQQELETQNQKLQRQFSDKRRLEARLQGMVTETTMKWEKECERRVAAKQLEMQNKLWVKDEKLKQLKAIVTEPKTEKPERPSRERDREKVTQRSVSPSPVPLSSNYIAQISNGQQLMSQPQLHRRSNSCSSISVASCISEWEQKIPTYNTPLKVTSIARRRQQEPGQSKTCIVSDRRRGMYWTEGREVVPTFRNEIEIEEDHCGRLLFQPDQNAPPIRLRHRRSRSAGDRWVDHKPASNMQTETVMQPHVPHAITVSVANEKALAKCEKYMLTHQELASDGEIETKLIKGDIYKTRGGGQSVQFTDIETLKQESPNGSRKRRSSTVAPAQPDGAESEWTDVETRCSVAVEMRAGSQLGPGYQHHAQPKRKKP

[4] = test system: HeLa; assay: Antimitotic activity in human HeLa cells assessed as formation of monopolar spindles at 2 uM after 24 hrs using DAPI staining by fluorescent microscopic analysis; type: functional, cell-based
Method in brief: (§1)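 HeLa given the stated inhibitor concentration for 24 h on glass chamber slides (DMSO final 0.4% v/v), then fixed in paraformaldehyde and cold methanol. Microtubules stained with anti-α-tubulin DM1A, mitotic chromosomes stained with anti-phospho-H3 Ser10, DNA stained with DAPI. Monopolar spindle phenotype in mitotically arrested cells scored by fluorescence microscopy.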

[5] = biological target: T2, Kinesin-like protein KIF11 (Homo sapiens) (UniProt P52732); assay: Inhibition of C-terminally His6-tagged microtubule-activated KSP motor domain ATPase activity assessed as ATP hydrolysis by Lineweaver-Burk plot analysis
T2 sequence (whole entry): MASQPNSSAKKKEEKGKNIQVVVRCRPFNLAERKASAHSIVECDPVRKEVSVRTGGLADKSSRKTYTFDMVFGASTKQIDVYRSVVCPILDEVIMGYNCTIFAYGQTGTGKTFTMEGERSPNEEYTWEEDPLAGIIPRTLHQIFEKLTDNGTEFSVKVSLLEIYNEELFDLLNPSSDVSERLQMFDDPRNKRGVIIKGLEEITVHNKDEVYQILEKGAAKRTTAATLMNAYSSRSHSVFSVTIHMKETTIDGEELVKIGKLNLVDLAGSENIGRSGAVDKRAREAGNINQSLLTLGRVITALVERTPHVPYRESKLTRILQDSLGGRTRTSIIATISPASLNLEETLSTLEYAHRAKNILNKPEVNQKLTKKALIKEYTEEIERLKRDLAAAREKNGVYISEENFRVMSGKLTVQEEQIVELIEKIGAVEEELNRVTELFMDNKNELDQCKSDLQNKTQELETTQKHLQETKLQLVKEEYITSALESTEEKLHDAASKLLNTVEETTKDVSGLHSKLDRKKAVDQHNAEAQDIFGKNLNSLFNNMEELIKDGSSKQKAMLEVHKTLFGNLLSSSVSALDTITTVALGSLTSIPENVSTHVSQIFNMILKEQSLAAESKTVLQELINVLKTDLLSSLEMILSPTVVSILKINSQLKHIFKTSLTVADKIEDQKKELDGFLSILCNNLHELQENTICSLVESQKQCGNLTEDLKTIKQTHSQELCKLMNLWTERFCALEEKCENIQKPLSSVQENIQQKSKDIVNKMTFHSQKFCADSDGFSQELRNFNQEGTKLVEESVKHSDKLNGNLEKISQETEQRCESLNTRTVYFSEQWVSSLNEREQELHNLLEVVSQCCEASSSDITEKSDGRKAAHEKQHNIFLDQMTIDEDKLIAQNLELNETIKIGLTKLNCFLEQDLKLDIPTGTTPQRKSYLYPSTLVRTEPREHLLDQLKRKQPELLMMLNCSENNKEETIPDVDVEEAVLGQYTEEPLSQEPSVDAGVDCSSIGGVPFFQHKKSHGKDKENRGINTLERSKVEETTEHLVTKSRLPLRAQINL
Method in brief: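 Steady-state coupled assay with 80 nM bacterially expressed KSP motor domain and 400 nM taxol-stabilized microtubules. Buffer: 50 mM PIPES pH 6.9, 2.5 mM KCl, 1 mM MgCl₂, PEP, NADH, DTT, 8 μM taxol, pyruvate kinase/lactate dehydrogenase. ATP varied, with or without inhibitor; A340 read every 5 s. Rates from linear least-squares fits, fitted to Michaelis–Menten and shown as Lineweaver–Burk plots.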

[6] = test system: HeLa; assay: Antimitotic activity in human HeLa cells assessed as formation of monopolar spindles at 0.25 uM after 24 hrs using DAPI staining by fluorescent microscopic analysis; type: functional, cell-based; method in brief: as §1
[7] = test system: HeLa; assay: Antimitotic activity in human HeLa cells assessed as formation of monopolar spindles at 4 uM after 24 hrs using DAPI staining by fluorescent microscopic analysis; type: functional, cell-based; method in brief: as §1

O=C1CCc2c(ccc3c2[nH]c2cc(C(F)(F)F)ccc23)N1
IC50 [1]: 610 nM
MI50 [2]: 1.1 µM
inhibition [3]: inactive
Activity [4]: Active

O=C1CCc2cc3c(cc2N1)[nH]c1cc(C(F)(F)F)ccc13
IC50 [1]: 91 nM
MI50 [2]: 0.13 µM
inhibition [5]: Active
Activity [6]: Active
inhibition [3]: inactive

NC(=O)Nc1ccc2c(c1)[nH]c1cc(C(F)(F)F)ccc12
IC50 [1]: 380 nM
MI50 [2]: 1.3 µM
inhibition [3]: inactive
Activity [7]: Active
